Screening results from PubChem BioAssay.
CHO parental Ca: counter-screen: ATP calcium response change in parental CHO cells; parental CHO-K1, ATP-induced calcium, Fluo-8 fluorescence; inhibition, % at 5.6 µM; 330,000 tested, 0.63% active;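 active = inhibition above that plate's mean sample inhibition plus 3 SD, cut at about 26% in these data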;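 also: 0% = ATP-challenged DMSO wells and 100% = DMSO wells without ATP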
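Assay system: parental CHO cells; Read-out basis: percent inhibition of ATP-evoked calcium rise, normalized to controls; Benchmarks: ATP and no-ATP DMSO wells; Compound dosing: single nominal dose of 5.6 µM per compound; Signal: Fluo-8 calcium dye fluorescence; Also added: ATP as calcium-mobilizing challenge; Repeats: singlicate.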
TAAR1 antagonist: antagonists of human TAAR1; inhibition, % at 3 µM; 360,000 tested, 1.5% active; CHO RD-HGA16 TAAR1, Fluo-8 calcium fluorescence, antagonist; Q96RJ0;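 active = inhibition above a per-plate cutoff, the mean inhibition of test compounds on that plate plus 3 SD, cut at about 49% in these data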;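 also: 0% = DMSO plus EC80 beta-PEA response and 100% = DMSO alone without agonist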
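test system = CHO RD-HGA16 cells bearing hTAAR1 | replication = singlicate | controls = DMSO-only wells and EC80 β-PEA-stimulated wells | reagent = EC80 β-phenethylamine stimulus | read-out basis = percent inhibition of PEA-evoked calcium signal, max/basal emission ratio | schedule = seeding 17-24 h prior, 75-min 37 °C, 30-min RT dye loading | signal = kinetic Fluo-8 calcium fluorescence measurement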
TAAR1 ag: agonists of human TAAR1; Q96RJ0; CHO RD-HGA16 TAAR1, Fluo-8 calcium fluorescence; vehicle wells 0%, saturating PEA agonist 100%; activation, % at 3 µM; 360,000 tested, 0.99% active;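 active = activation above the mean activation of all test compounds in the run plus 3 SD, cut at about 38% in these data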
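Test system: RD-HGA16 (CHO) cells co-expressing Gα16 and hTAAR1; dosing: one-point dosing at 3 µM (nominal); timing: 17-24 h seeding, 75 min 37 °C dye, 30 min RT; signal: kinetic Fluo-8 calcium fluorescence; read-out basis: % activation relative to PEA EC100 response; controls: DMSO and PEA EC100; replicates: n 1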
GPR7 antagonist: antagonists of human GPR7 (neuropeptides B/W receptor 1); 290,000 tested, 1.1% active; GPR7-expressing cells, fluorescence antagonist assay; inhibition, % at 4.4 µM; in the data active = inhibition above about 16%, passing the limit was not always enough;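 also: cells stimulated with the agonist NPW; 0% = agonist with vehicle and 100% = vehicle without agonist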
Target sequence (P48145 whole entry, looked up): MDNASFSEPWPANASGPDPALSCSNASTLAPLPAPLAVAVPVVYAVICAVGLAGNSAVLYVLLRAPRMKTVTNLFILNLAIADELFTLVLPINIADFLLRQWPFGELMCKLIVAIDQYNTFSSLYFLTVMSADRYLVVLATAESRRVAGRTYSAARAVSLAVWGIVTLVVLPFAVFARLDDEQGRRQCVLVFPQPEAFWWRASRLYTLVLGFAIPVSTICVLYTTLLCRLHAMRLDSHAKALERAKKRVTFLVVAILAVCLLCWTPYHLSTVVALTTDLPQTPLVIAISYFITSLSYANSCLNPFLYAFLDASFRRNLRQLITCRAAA
OX1R antag-1: antagonists of human orexin 1 receptor (OX1R). O43613. OX1R-expressing cells, FRET antagonist read-out. inhibition, % at 6.6 µM. 330,000 tested, 1.8% active; in the data active = inhibition mostly above about 38%, no sharp cut-off; inactive = mostly below about 40%;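 also: 0% = agonist challenge alone and 100% = reference antagonist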
Target sequence (O43613 whole entry, looked up): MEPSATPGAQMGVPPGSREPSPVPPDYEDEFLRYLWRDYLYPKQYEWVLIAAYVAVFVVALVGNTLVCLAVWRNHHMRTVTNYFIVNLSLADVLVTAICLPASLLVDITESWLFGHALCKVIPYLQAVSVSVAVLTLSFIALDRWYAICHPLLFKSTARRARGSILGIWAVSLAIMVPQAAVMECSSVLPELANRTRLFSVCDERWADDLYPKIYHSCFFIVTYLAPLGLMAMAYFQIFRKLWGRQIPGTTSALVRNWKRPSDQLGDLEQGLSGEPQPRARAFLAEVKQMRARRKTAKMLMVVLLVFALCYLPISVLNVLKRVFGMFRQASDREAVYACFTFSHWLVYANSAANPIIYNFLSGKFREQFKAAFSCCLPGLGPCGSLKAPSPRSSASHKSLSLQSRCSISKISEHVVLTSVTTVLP
OX1R antag-2: antagonists of human orexin 1 receptor; 330,000 tested, 0.43% active; O43613; inhibition, % at 5 µM; CHO/OX1R cells, Fluo-8 calcium fluorescence, orexin A;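 active = inhibition above its plate's threshold, mean inhibition of all tested compounds on the plate plus 3 SD, cut at about 37% in these data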;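 also: 0% = orexin A challenge wells and 100% = SB-334867-A antagonist wells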
Starred values were filed as active, the others as inactive; nt = no result given. In the library only some 4.6% were active in any assay of this set; here they are far more common.

SMILES	CHO parental Ca	TAAR1 antagonist	TAAR1 ag	GPR7 antagonist	OX1R antag-1	OX1R antag-2
Cc1ccc(C)c(NS(=O)(=O)c2c(C)ccc3nsnc23)c1	-13.8	6.1	8.6	-19.9	28.4	-10.7
CCOc1ccc(N2C(=O)C3=C(C(c4ccc(Cl)cc4)=NCCN3)C2c2cccnc2)cc1 (stereo unspecified)	-5.4	-15.9	3.2	18.6	13.2	-26.3
Cc1nc2cc(NC(=O)Nc3cccc4ccccc34)ccc2n1C	-5.8	1.5	9.5	-11.3	6.7	-20.1
Cc1cc(C)nc(SCC(=O)Nc2ccnc3ccccc23)n1	36.4*	10.8	5.4	-4.1	44.1	35.3
COc1c(C)cccc1C(=O)Nc1ccc(N2CCN(C(=O)c3ccccc3C)CC2)cc1	-24.5	55.3*	11.3	16.1	6.1	-22.0
Fc1cccc(CCN2CCNC[C@@H]2CC2CCCCC2)c1	-15.0	6.7	39.2*	nt	-0.5	-14.0
NC(=O)C[C@@H]1NC(=O)c2cc([N+](=O)[O-])cc(F)c2NCCCC[C@@H](C(N)=O)NC(=O)[C@H](CO)NC1=O	nt	-9.1	9.7	0.9	nt	nt
FC(F)Oc1ccc(NC(=S)NC2CCCCCCC2)cc1	37.2*	8.3	2.6	-1.5	29.1	23.6
O=C(CC(C(=O)O)P(=O)(c1ccccc1)c1ccccc1)c1ccccc1 (stereo unspecified)	-4.7	-0.3	6.8	-10.7	18.3	1.6
C=CCn1c(-c2cccs2)nc2ccccc21	-6.7	-6.8	3.2	-9.8	52.1	-13.5
Cc1ccc(S(=O)(=O)CC(N)=O)cc1	69.6*	-7.4	7.9	-3.2	25.8	-7.2
CSc1nc2ccc(NC(=O)c3cccs3)cc2s1	-16.0	12.5	2.9	nt	37.5*	-10.3
COc1ccc(C(=O)N2CCc3ccccc32)cc1	-4.1	-38.4	2.0	16.5*	16.9	-26.7
Cc1nc2ccc(NC(=O)c3ccc(Cl)s3)cc2s1	32.9*	-17.8	2.0	-0.1	47.9*	7.6
CCCOc1ccc(-c2csc3nc[nH]c(=O)c23)cc1	1.4	3.9	-0.1	13.1	10.8	-9.0
COc1ccc(C(c2nnnn2C2CCCC2)N2CCc3ccccc3C2)cc1OC (stereo unspecified)	nt	-9.4	22.1	21.7*	nt	nt
CCn1c(=NC(=O)CS(=O)(=O)c2ccccc2)sc2cccc(OC)c21	5.0	7.1	2.7	nt	33.1*	19.5
COc1ccc(-n2c(COc3ccc(Cl)cc3Cl)n[nH]c2=S)cc1	nt	-10.4	8.7	nt	nt	nt
CCN1C(=O)/C(=C2/C=CC=CN2C)SC1=S	4.9	-4.6	6.0	4.3	45.8*	3.6
COC(=O)c1ccc(CSc2nc3c(cnn3-c3ccccc3)c(=O)[nH]2)o1	-15.8	-4.6	4.2	-19.5	54.6*	11.1
CNc1ccc(S(=O)(=O)NC)cc1[N+](=O)[O-]	2.4	3.5	5.7	-12.6	64.0	-12.2
COc1ccc(N2CCN(C(c3cccc(OC)c3OC)c3nnnn3C3CCCC3)CC2)cc1 (stereo unspecified)	3.2	-3.7	0.0	20.6*	22.1	-38.2
C#CCn1c(=NC(=O)c2cccs2)sc2cccc(OC)c21	12.2	13.8	0.1	-1.5	65.7*	-40.7
O=C(OCC1CC(c2ccccc2)=NO1)c1ccco1 (stereo unspecified)	-3.8	2.8	2.7	1.6	-2.5	-2.7
COC(=O)c1c(NC(=O)CCl)sc(C(=O)N2CCOCC2)c1C	-11.0	-16.9	2.4	-9.6	14.2	-15.1
SMILES	CHO parental Ca	TAAR1 antagonist	TAAR1 ag	GPR7 antagonist	OX1R antag-1	OX1R antag-2
COc1ncnc2sc(-c3ccccc3)cc12	0.0	-10.2	-0.6	-6.0	0.0	-20.9
COc1cc2c(cc1NC(=O)COC(=O)[C@@H](NS(=O)(=O)c1ccccc1)C(C)C)oc1ccccc12	-5.4	24.9	3.5	-10.3	74.6*	19.6
N=c1c(C(=O)NCC2CCCO2)cc2c(=O)n3ccccc3nc2n1Cc1ccco1 (stereo unspecified)	-10.0	3.6	-0.3	-6.6	57.1*	-10.3
O=C(Nc1ccc2c(c1)OCCO2)c1ccc(Br)c(S(=O)(=O)N2CCOCC2)c1	nt	54.0*	17.5	2.4	nt	nt
CC(C)NC(=O)c1ccc(COCC(F)(F)C(F)F)cc1	-2.5	1.8	8.8	1.9	10.7	-17.7
O=C(O)C1CCCCC1C(=O)Nc1ccc2c(c1)OCO2 (stereo unspecified)	-6.7	-9.8	-1.2	-12.6	9.6	-19.9
O=C(O)CCc1ccc(-c2ccccc2)n1NC(=O)c1sc2ccccc2c1Cl	-2.6	0.7	2.8	-0.6	40.7*	-15.3
COc1ccc(CNCCC(c2ccc(OC(C)C)cc2)C(C)C)cc1OC (stereo unspecified)	-14.5	13.4	23.9	19.4	-0.7	-34.4
CC(=O)c1c(C)nc2nonc2c1N	8.4	-0.5	4.8	-5.8	76.1*	-0.9
Cc1cc(C)nc(N/N=C/c2ccccc2OCc2ccc(Cl)cc2)n1	-26.2	2.4	0.6	-1.8	9.3	-17.8
O=c1c(NCCc2ccc(Cl)cc2)c(-c2ccccc2)c1=O	-3.9	-20.7	42.1*	-3.2	1.6	-9.4
O=c1c2ccccc2nc2c3ccccc3c(NCc3cccnc3)nn12	-18.9	-14.7	4.5	-7.7	56.0	-15.8
CCOc1ccc(CCNC(=O)C2CCCN2C(=O)OCc2ccccc2)cc1OCC (stereo unspecified)	-15.3	-3.9	-1.9	-7.3	46.3	-8.2
CC(=O)OCC(=O)C1(O)CCC2C3CCC4=CC(=O)CCC4(C)C3(Cl)C(O)CC21C (stereo unspecified)	nt	-9.7	1.6	nt	nt	nt
CCOC(=O)N1CCC(NC(=O)CN2C(=O)C(CC)Oc3ccc(C)cc32)CC1 (stereo unspecified)	-14.6	-41.9	0.4	-10.5	13.9	-21.4
O=C(/C=C/c1ccccc1Cl)Nc1cccc(O)c1	-15.9	-1.5	29.4	22.3*	33.5	-31.2
O=C(CSc1ccccc1)Nc1nnc(C2CC2)s1	29.8*	-23.6	8.2	15.2	21.3	-4.2
COC(=O)Cn1c(=NC(=O)c2cc(-c3cccs3)nc3ccccc23)sc2cc(S(N)(=O)=O)ccc21	35.5*	30.1	4.2	13.5	12.1	20.2
CCN(CC)CCCNC(=O)c1ccc(C)c(NC(=O)C2=C(C)OCCS2)c1	-4.6	-25.0	6.6	-19.2	0.9	-22.6
Cc1cccc(C=Nc2ccc3c4c(cccc24)CC3)c1O	38.9*	-0.4	7.3	-4.7	17.3	54.0*
O=C(Nc1ccc(Br)cn1)C1CCCN1S(=O)(=O)c1ccccc1 (stereo unspecified)	-23.8	7.1	4.5	2.7	49.4*	-1.7
COC(=O)c1cc(S(=O)(=O)N2CCN(c3cccc(C)c3C)CC2)c[nH]1	15.3	-0.9	-0.1	-13.4	-6.5	-19.6
CCOC(=O)N1CCN(S(=O)(=O)c2cc(OCC(=O)NC3CCCCC3)c(C)cc2Cl)CC1	-15.6	21.1	19.5	0.8	-1.2	-29.5
CCCCCc1cc(=O)c2ccccc2o1	-19.5	10.1	9.2	nt	12.0	-24.2
Cc1ccc(C)c(S(=O)(=O)N2CCCCC2CCNC(=O)C(=O)NC2CC2)c1 (stereo unspecified)	-17.8	-38.2	-0.3	nt	34.9*	-5.0
COc1ccc(N(C(=O)c2snc(C(N)=O)c2N)C(C(=O)NCc2ccccc2)c2ccc(O)cc2)cc1OC (stereo unspecified)	nt	-11.5	0.3	-1.2	nt	nt
